The record followed here is ChEMBL document CHEMBL1143255, “Standard protecting groups create potent and selective kappa opioids: salvinorin B alkoxymethyl ethers” (Bioorg Med Chem, 2008).

SMILES strings stand for the structures. A value given as a limit tells only on which side of the number the result lay.

Experiment [1] concerns the target T1, Kappa-type opioid receptor (Homo sapiens, UniProt P41145). The experiment in a line: Displacement of [3H]diprenorphine from human kappa opioid receptor expressed in CHO cells. The experiment is classed as cell-based. A digest of the protocol:
(§1)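 Competitive inhibition of [3H]diprenorphine binding to membranes from CHO cells stably transfected with human κ, rat μ or mouse δ receptor; testing blinded to compound identity and molecular mass; mean of three independent experiments in duplicate.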

The target in experiment [2] is Mu-type opioid receptor (Rattus norvegicus, UniProt P33535). Briefly: Displacement of [3H]diprenorphine from rat mu opioid receptor expressed in CHO cells. The experiment is classed as cell-based. The method in brief:
as §1
(In general: Loss of bound radioactivity is the signal in a displacement assay; it reports binding, not function.)

In experiment [3] the target is Delta-type opioid receptor (Mus musculus, UniProt P32300). Briefly: Displacement of [3H]diprenorphine from mouse delta opioid receptor expressed in CHO cells. The experiment is classed as cell-based. A digest of the protocol: as §1
Experiment [4] deals with T1, Kappa-type opioid receptor. The experiment in a line: Agonist activity at human kappa opioid receptor expressed in CHO cells assessed as stimulation of [35S]GTPgammaS binding. The experiment is classed as functional, cell-based. The method in brief: (§2)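 Potency and efficacy from [35S]GTPγS binding to membranes of CHO cells stably expressing human κ receptor; testing blinded to compound identity and molecular mass.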

Experiment [5] addresses T1, Kappa-type opioid receptor. The experiment in a line: Agonist activity at human kappa opioid receptor expressed in CHO cells assessed as stimulation of [35S]GTPgammaS binding relative to U50488H. The experiment is classed as functional, cell-based. A digest of the protocol: as §2
The nature of experiment [6]: Selectivity for human kappa opioid receptor over rat mu opioid receptor.
Experiment [7] in a line: Selectivity for human kappa opioid receptor over mouse delta opioid receptor.

Sequence of Mu-type opioid receptor (P33535 whole entry): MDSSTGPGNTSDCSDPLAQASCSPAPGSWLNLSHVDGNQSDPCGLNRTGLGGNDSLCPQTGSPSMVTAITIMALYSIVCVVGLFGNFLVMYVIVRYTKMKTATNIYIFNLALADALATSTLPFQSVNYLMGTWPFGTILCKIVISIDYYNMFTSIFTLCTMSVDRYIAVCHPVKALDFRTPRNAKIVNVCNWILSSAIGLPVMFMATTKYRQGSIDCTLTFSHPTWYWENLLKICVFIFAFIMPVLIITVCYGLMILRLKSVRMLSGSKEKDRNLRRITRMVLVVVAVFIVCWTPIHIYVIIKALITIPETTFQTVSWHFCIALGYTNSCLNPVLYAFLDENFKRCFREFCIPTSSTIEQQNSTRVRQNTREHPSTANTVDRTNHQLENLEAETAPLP
Sequence of Delta-type opioid receptor (P32300 whole entry): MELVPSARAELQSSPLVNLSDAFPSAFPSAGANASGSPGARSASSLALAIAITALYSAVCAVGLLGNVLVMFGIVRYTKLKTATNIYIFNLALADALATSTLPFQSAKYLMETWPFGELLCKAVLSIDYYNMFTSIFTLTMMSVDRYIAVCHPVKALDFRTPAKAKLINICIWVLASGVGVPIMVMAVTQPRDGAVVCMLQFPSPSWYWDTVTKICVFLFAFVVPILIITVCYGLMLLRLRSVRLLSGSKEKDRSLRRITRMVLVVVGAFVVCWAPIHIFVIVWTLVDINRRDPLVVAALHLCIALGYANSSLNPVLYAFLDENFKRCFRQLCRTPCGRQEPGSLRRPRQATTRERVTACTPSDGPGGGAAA
T1 sequence (P41145 whole entry): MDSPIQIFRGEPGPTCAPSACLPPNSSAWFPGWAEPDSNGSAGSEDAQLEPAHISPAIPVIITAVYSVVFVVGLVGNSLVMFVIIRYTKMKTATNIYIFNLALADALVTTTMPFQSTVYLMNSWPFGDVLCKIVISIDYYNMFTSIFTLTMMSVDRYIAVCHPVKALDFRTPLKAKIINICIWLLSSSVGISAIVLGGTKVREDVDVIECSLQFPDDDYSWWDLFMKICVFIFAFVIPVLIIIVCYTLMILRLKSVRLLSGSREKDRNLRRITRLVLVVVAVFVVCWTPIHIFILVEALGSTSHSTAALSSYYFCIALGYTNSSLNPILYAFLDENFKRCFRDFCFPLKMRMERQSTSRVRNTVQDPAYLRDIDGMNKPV

One may read the Ki as a dissociation constant, usually derived from enzyme kinetics or from competition with a known ligand. The EC50 is the midpoint of the concentration-response curve. For orientation: Emax means the size of the effect at its maximum, as opposed to the concentration needed. On to `COC(=O)[C@@H]1C[C@H](OCOC(C)C)C(=O)[C@H]2[C@@]1(C)CC[C@H]1C(=O)O[C@H](c3ccoc3)C[C@]21C` [SALVINORIN B ISOPROPOXYMETHYL ETHER], for which the Ki is 1.6 nM in experiment [1], more than 1000 nM in experiment [2] and more than 1000 nM in experiment [3]. Moreover, in experiment [4], the EC50 was found to be 4.2 nM. Also, the Emax in experiment [5] stood at 81%.
In the case of `CCOC(C)O[C@H]1C[C@@H](C(=O)OC)[C@]2(C)CC[C@H]3C(=O)O[C@H](c4ccoc4)C[C@]3(C)[C@H]2C1=O` (some centres undefined) [listing 1 of 3 here], the Emax in experiment [5] was 81%.
Take `COC(=O)[C@@H]1C[C@H](OCOCC(F)(F)F)C(=O)[C@H]2[C@@]1(C)CC[C@H]1C(=O)O[C@H](c3ccoc3)C[C@]21C`: the Ki was 31 nM in experiment [1], more than 1000 nM in experiment [2] and more than 1000 nM in experiment [3]. Moreover, the EC50 in experiment [4] turned out to be 75 nM. For the same molecule, in experiment [5], the Emax was 81%.
With `COCCOCO[C@H]1C[C@@H](C(=O)OC)[C@]2(C)CC[C@H]3C(=O)O[C@H](c4ccoc4)C[C@]3(C)[C@H]2C1=O`, the inhibitory constant (Ki) in experiment [1] is 141 nM; in experiment [2] it was more than 1000 nM; in experiment [3], more than 1000 nM. The EC50 in experiment [4] amounted to 320 nM. Further, the Emax in experiment [5] was determined as 81%.
On to `COC(=O)[C@@H]1C[C@H](OCOCCF)C(=O)[C@H]2[C@@]1(C)CC[C@H]1C(=O)O[C@H](c3ccoc3)C[C@]21C`, for which the values for the Ki in experiment [1], in experiment [2] and in experiment [3] were 1.9 nM, more than 1000 nM and more than 1000 nM, respectively. Besides, the EC50 in experiment [4] was 3.8 nM. Further, the Emax in experiment [5] was found to be 81%. Further, in experiment [6], the Selectivity ratio was more than 500.
For `COC(=O)[C@@H]1C[C@H](OCSC)C(=O)[C@H]2[C@@]1(C)CC[C@H]1C(=O)O[C@H](c3ccoc3)C[C@]21C` [SALVINORIN B METHYLTHIOMETHYL ETHER], the Ki in experiment [1] was 13 nM; in experiment [2] it was more than 1000 nM; in experiment [3] it was more than 1000 nM. In addition, the EC50 in experiment [4] turned out to be 31 nM. Further, in experiment [5], the Emax was found to be 81%.
`CCO[C@H]1C[C@@H](C(=O)OC)[C@]2(C)CC[C@H]3C(=O)O[C@H](c4ccoc4)C[C@]3(C)[C@H]2C1=O` [DEOXY SALVINORIN A]: the EC50 in experiment [4] was determined as 18 nM.
For `COC(=O)[C@@H]1C[C@H](OCOCc2ccccc2)C(=O)[C@H]2[C@@]1(C)CC[C@H]1C(=O)O[C@H](c3ccoc3)C[C@]21C` [SALVINORIN B BENZYLOXYMETHYL ETHER], the Ki in experiment [1] is 147 nM; in experiment [2], more than 1000 nM; in experiment [3] it was more than 1000 nM. Besides, the EC50 in experiment [4] came to 274 nM. Also, the Emax in experiment [5] was determined as 81%.
Consider `CCOC(C)O[C@H]1C[C@@H](C(=O)OC)[C@]2(C)CC[C@H]3C(=O)O[C@H](c4ccoc4)C[C@]3(C)[C@H]2C1=O` (some centres undefined) [listing 2 of 3 here], for which the Ki in experiment [2] (cho) and in experiment [3] (cho) was more than 1000 nM throughout.
On to `COC(=O)[C@@H]1C[C@H](OCOC(C)(C)C)C(=O)[C@H]2[C@@]1(C)CC[C@H]1C(=O)O[C@H](c3ccoc3)C[C@]21C`, for which the Ki was 35 nM in experiment [1], more than 1000 nM in experiment [2] and more than 1000 nM in experiment [3]. Also, the EC50 in experiment [4] stood at 108 nM. The Emax in experiment [5] turned out to be 81%.
Regarding `COC(=O)[C@@H]1C[C@H](OCOCC[Si](C)(C)C)C(=O)[C@H]2[C@@]1(C)CC[C@H]1C(=O)O[C@H](c3ccoc3)C[C@]21C`, the inhibition constant Ki in experiment [1], in experiment [2] and in experiment [3] was more than 1000 nM throughout. Further, the EC50 in experiment [4] is 1660 nM. Moreover, the Emax in experiment [5] was determined as 81%.
As to `COC(=O)[C@@H]1C[C@H](OC2CCCCO2)C(=O)[C@H]2[C@@]1(C)CC[C@H]1C(=O)O[C@H](c3ccoc3)C[C@]21C` (some centres undefined), the Ki is 4 nM in experiment [1], more than 1000 nM in experiment [2] and more than 1000 nM in experiment [3]. For the same molecule, the EC50 in experiment [4] amounted to 2.8 nM. Moreover, the Emax in experiment [5] was determined as 81%.
In the case of `CCOCO[C@H]1C[C@@H](C(=O)OC)[C@]2(C)CC[C@H]3C(=O)O[C@H](c4ccoc4)C[C@]3(C)[C@H]2C1=O` [SALVINORIN B ETHOXYMETHYL ETHER], the Ki was 0.32 nM in experiment [1], more than 1000 nM in experiment [2] and more than 1000 nM in experiment [3]. Also, the EC50 in experiment [4] came to 0.14 nM. In experiment [5], the maximal response (Emax) is 81%. Moreover, the Selectivity ratio in experiment [6] and in experiment [7] was more than 3000 in each case.
Consider `CCCCOCO[C@H]1C[C@@H](C(=O)OC)[C@]2(C)CC[C@H]3C(=O)O[C@H](c4ccoc4)C[C@]3(C)[C@H]2C1=O` [SALVINORIN B BUTOXYMETHYL ETHER], for which the Ki in experiment [1] was 5.3 nM; in experiment [2], more than 1000 nM; in experiment [3] it was more than 1000 nM. Besides, the EC50 in experiment [4] was 20 nM. The Emax in experiment [5] was 81%.
Turning to `COC(=O)[C@@H]1C[C@H](OCF)C(=O)[C@H]2[C@@]1(C)CC[C@H]1C(=O)O[C@H](c3ccoc3)C[C@]21C` [SALVINORIN B FLUOROMETHYL ETHER], the figures for the Ki in experiment [1], in experiment [2] and in experiment [3] were 50 nM, more than 1000 nM and more than 1000 nM, respectively. Further, the EC50 in experiment [4] was 26 nM. Moreover, in experiment [5], the Emax was determined as 81%.
For `CCOC(C)O[C@H]1C[C@@H](C(=O)OC)[C@]2(C)CC[C@H]3C(=O)O[C@H](c4ccoc4)C[C@]3(C)[C@H]2C1=O` (some centres undefined) [listing 3 of 3 here], the Ki in experiment [2] and in experiment [3] was more than 1000 nM throughout.
Take `CCCOCO[C@H]1C[C@@H](C(=O)OC)[C@]2(C)CC[C@H]3C(=O)O[C@H](c4ccoc4)C[C@]3(C)[C@H]2C1=O` [SALVINORIN B PROPOXYMETHYL ETHER]: the Ki is 2.2 nM in experiment [1], more than 1000 nM in experiment [2] and more than 1000 nM in experiment [3]. The EC50 in experiment [4] came to 5.2 nM. Further, the Emax in experiment [5] was found to be 81%.
For `COC(=O)[C@@H]1C[C@H](OC(C)(C)OC)C(=O)[C@H]2[C@@]1(C)CC[C@H]1C(=O)O[C@H](c3ccoc3)C[C@]21C`, the Ki in experiment [1] was 72 nM; in experiment [2] it was more than 1000 nM; in experiment [3] it was more than 1000 nM. Also, in experiment [4], the EC50 came to 72 nM. The Emax in experiment [5] was determined as 81%.
